Measurements of several laboratories.
Protocols differ between the studies behind these lines.
Organism: Mycobacterium tuberculosis
Read-out: microbial growth

COC(=O)c1cc(-c2cccc(NC(=O)Nc3ccccc3F)c2)on1
MIC (ATCC27294 H37RV; 7 days): 2 µg/mL

O=C(CCNS(=O)(=O)c1ccccc1[N+](=O)[O-])N1CCN(C(c2ccc(F)cc2)c2ccc(F)cc2)CC1
MIC (ATCC27294 H37RV): > 25 µg/mL

CC(C)[C@H]1CO[C@]23CCN(Cc4ccccc4)C[C@H]2CCC(=O)N13
MIC (resazurin; H37RV; 7 days): 5.73 µM

COC(=O)c1cc(-c2cccc(NC(=O)Nc3ccc(C)c(Cl)c3)c2)on1
MIC (ATCC27294 H37RV; 7 days): 16 µg/mL

O=C1C(=NNc2nc(-c3ccccc3)cs2)C(N=Cc2cccc(Cl)c2)=NN1c1ccccc1
MIC (resazurin; H37RV): 6.25 µg/mL

CN[C@H](CC(C)C)C(=O)N[C@H]1C(=O)N[C@@H](CC(N)=O)C(=O)N[C@H]2C(=O)N[C@H]3C(=O)N[C@H](C(=O)N[C@H](C(=O)O)c4cc(O)cc(O)c4-c4cc3ccc4O)[C@H](O)c3ccc(c(Cl)c3)Oc3cc2cc(c3O[C@@H]2O[C@H](CO)[C@@H](O)[C@H](O)[C@H]2O[C@H]2C[C@](C)(N)[C@H](O)[C@H](C)O2)Oc2ccc(cc2Cl)[C@H]1O
MIC (H37RV; 14 days): 12.5 µg/mL

O=C1C(=NNc2nc(-c3ccccc3)cs2)C(N=Cc2ccc(Cl)cc2)=NN1c1ccccc1
MIC (resazurin; H37RV; 5 days): 51.5 µM

O=C(NN1C(=O)CSC12CCCCC2)c1[nH]c2ccc(Cl)cc2c1-c1ccccc1
MIC (ATCC27294 H37RV): 16 µM

C=C[C@@]1(C)CC[C@@H]2C(C)(C)c3cccc4[nH]c5c(c34)[C@@]2(O)[C@]1(C#N)[C@H]1O[C@H]1C5(C)C
MIC (H37RV): 11.3 µM

CC1=NN(CNc2ccccn2)C(=O)C1=NNn1c(-c2ccccc2)nc2ccccc2c1=O
MIC (resazurin; H37RV): 110 µM

CC[C@@H](CO)NCCN[C@@H](CC)CO
MIC (H37RV; 5 days): 6.6 µM

COC(=O)c1cc(-c2cccc(NC(=O)Nc3ccc(Cl)c(Cl)c3)c2)on1
MIC (ATCC27294 H37RV; 7 days): 0.25 µg/mL

CO[C@H]1/C=C/O[C@@]2(C)Oc3c(C)c(O)c4c(O)c(c(/C=N/N5CCN(C)CC5)c(O)c4c3C2=O)NC(=O)/C(C)=C\C=C\[C@H](C)[C@H](O)[C@@H](C)[C@@H](O)[C@@H](C)[C@H](OC(C)=O)[C@@H]1C
MIC (ATCC27294 H37RV): < 0.1 µg/mL

O=C1C(=NNc2nc(-c3ccccc3)cs2)C(N=Cc2ccccc2)=NN1c1ccccc1
MIC (resazurin; H37RV; 5 days): 13.9 µM

Cc1ccn2c(C(=O)NCc3cccc(S(F)(F)(F)(F)F)c3)c(C)nc2c1
MIC (H37RV; 5 days): 0.65 µM

O=C(c1cc2c(F)cc(F)cc2[nH]1)N1CCN(C(=O)C23CC4CC(CC(C4)C2)C3)CC1
MIC (resazurin; H37RV): > 75 µM

CO[C@H]1/C=C/O[C@@]2(C)Oc3c(C)c(O)c4c(O)c(c(/C=N/N5CCN(C)CC5)c(O)c4c3C2=O)NC(=O)/C(C)=C\C=C\[C@H](C)[C@H](O)[C@@H](C)[C@@H](O)[C@@H](C)[C@H](OC(C)=O)[C@@H]1C
MIC (H37RV): 0.85 µg/mL

CCOC(=O)c1cc(-c2cccc(NC(=O)Nc3ccc(Cl)c(Cl)c3)c2)on1
MIC (ATCC27294 H37RV; 7 days): 1 µg/mL

C[C@@H](O)[C@H]1C(=O)N2C(C(=O)O)=C(SCCN=CN)C[C@H]12
MIC (resazurin; H37RA; 14 days): 16 µg/mL

CO[C@H]1/C=C/O[C@@]2(C)Oc3c(C)c(O)c4c(O)c(c(/C=N/N5CCN(C)CC5)c(O)c4c3C2=O)NC(=O)/C(C)=C\C=C\[C@H](C)[C@H](O)[C@@H](C)[C@@H](O)[C@@H](C)[C@H](OC(C)=O)[C@@H]1C
MIC (W4): 0.016 µM

NNC(=O)c1ccncc1
MIC (resazurin; H37RA; 14 days): 0.05 µg/mL

COC(=O)c1cc(-c2cccc(NC(=S)Nc3ccc(F)cc3)c2)on1
MIC (ATCC27294 H37RV; 7 days): 4 µg/mL

COC1C(O)C(n2ccc(=O)[nH]c2=O)OC1C(OC1OC(C(=O)Nc2ccc(F)c(F)c2)=CC(O)C1O)C(N)=O (centres unmarked)
MIC (resazurin; H37RV): 1.56 µg/mL

CO[C@H]1/C=C/O[C@@]2(C)Oc3c(C)c(O)c4c(O)c(c(/C=N/N5CCN(C)CC5)c(O)c4c3C2=O)NC(=O)/C(C)=C\C=C\[C@H](C)[C@H](O)[C@@H](C)[C@@H](O)[C@@H](C)[C@H](OC(C)=O)[C@@H]1C
MIC (H37RV; 5 days): 0.003 µM

O=C(CNS(=O)(=O)c1ccccc1[N+](=O)[O-])N1CCN(C(c2ccc(F)cc2)c2ccc(F)cc2)CC1
MIC (ATCC27294 H37RV): > 25 µg/mL

COC(=O)c1cc(-c2cccc(NC(=O)Nc3ccc(Cl)cc3)c2)on1
MIC (ATCC27294 H37RV; 7 days): 2 µg/mL

Cc1c(Cc2ccccc2Cl)c(=O)n2c([nH]c3ccccc32)c1C#N
MIC (broth dilution; H37RV): > 128 µg/mL

Cc1ccc(C)n1-c1ccc(-c2nnco2)cc1
MIC (broth dilution; H37RV; 21 days): 4 µg/mL

COc1nc2ccc(Br)cc2cc1[C@@H](c1ccccc1)[C@@](O)(CCN(C)C)c1cccc2ccccc12
MIC: 0.06 µg/mL

C[C@@H]1CN(CC2CCCCC2)C[C@H](C)N1c1nc(=O)c2cc(C(F)(F)F)cc(C#N)c2s1
MIC (resazurin; H37RV): > 2 µM

CC1CCCC2(C1)SC(C)C(=O)N2NC(=O)c1[nH]c2ccc(Cl)cc2c1-c1ccccc1 (centres unmarked)
MIC (ATCC27294 H37RV): 500 µM

Cc1ccc(C)n1-c1ccc(-c2nnc(-c3ccccc3[N+](=O)[O-])[nH]2)cc1
MIC (broth dilution; H37RV; 21 days): 16 µg/mL

COC(=O)c1cc(-c2cccc(NC(=S)Nc3ccc(C)cc3)c2)on1
MIC (ATCC27294 H37RV; 7 days): 2 µg/mL

CO[C@H]1/C=C/O[C@@]2(C)Oc3c(C)c(O)c4c(O)c(c(/C=N/N5CCN(C)CC5)c(O)c4c3C2=O)NC(=O)/C(C)=C\C=C\[C@H](C)[C@H](O)[C@@H](C)[C@@H](O)[C@@H](C)[C@H](OC(C)=O)[C@@H]1C
MIC (resazurin; H37RV; 7 days): 0.061 µM

C[C@H]1O[C@H](O[C@H]2CC[C@H](n3ccc(NC(=O)c4ccc(NC(=O)[C@@](C)(N)CO)cc4)nc3=O)O[C@@H]2C)[C@H](O)[C@@H](O)[C@@H]1N(C)C
MIC (H37RA): 0.8 µM

CO[C@H]1/C=C/O[C@@]2(C)Oc3c(C)c(O)c4c(O)c(c(/C=N/N5CCN(C)CC5)c(O)c4c3C2=O)NC(=O)/C(C)=C\C=C\[C@H](C)[C@H](O)[C@@H](C)[C@@H](O)[C@@H](C)[C@H](OC(C)=O)[C@@H]1C
MIC (H37RA): 0.008 µg/mL

CCc1nc2ccc(Cl)cn2c1C(=O)NCc1ccc(S(F)(F)(F)(F)F)cc1
MIC (H37RV; 5 days): 0.014 µM

CC(=O)O[C@H]1C[C@@]2(C)[C@@H](C[C@@H](O)[C@H]3[C@@]4(C)CC[C@@H](O)[C@@H](C)[C@@H]4CC[C@@]32C)/C1=C(\CCC=C(C)C)C(=O)O
MIC (resazurin; H37RA; 14 days): 4 µg/mL

CCCC1CCC2(CC1)SC(C)C(=O)N2NC(=O)c1[nH]c2ccc(Cl)cc2c1-c1ccccc1 (centres unmarked)
MIC (ATCC27294 H37RV): 1000 µM

N=C(N)Cc1ccc(NC(=O)c2ccc(C(=O)Nc3ccc(CC(=N)N)cc3)cc2)cc1
MIC (H37RV; 7 days): 1 µg/mL

CCCCCCC/C=C\C(O)C#CC#CC(=O)CCOC (centres unmarked)
MIC (resazurin; ATCC35801 ERDMAN; 7 days): > 60 µg/mL

Cc1c(Cc2ccc(F)cc2)c(=O)n2c([nH]c3ccccc32)c1C#N
MIC (broth dilution; H37RV): 2 µg/mL

CCC1CCC2(CC1)SC(C)C(=O)N2NC(=O)c1[nH]c2ccc(Cl)cc2c1-c1ccccc1 (centres unmarked)
MIC (ATCC27294 H37RV): 1000 µM

CNC(=O)c1cc(Oc2ccc(NC(=O)Nc3ccc(Cl)c(C(F)(F)F)c3)cc2)ccn1
MIC (H37RV): 25 µM

Cc1ccc(C)n1-c1ccc(-c2n[nH]c(=S)[nH]2)cc1
MIC (broth dilution; H37RV; 21 days): 2 µg/mL

CC(C)[C@H]1CO[C@]23CCN(Cc4ccc(C(F)(F)F)cc4)C[C@H]2CCC(=O)N13
MIC (H37RV; 7 days): 0.16 µM

O=C1COCCN1c1ccc(CO[C@@H]2COc3nc([N+](=O)[O-])cn3C2)cc1F
MIC (H37RV): 0.4 to 0.8 µg/mL

N#Cc1cc(C(F)(F)F)cc2c(=O)nc(N3CCN(CC4COC4)CC3)sc12
MIC (resazurin; H37RV): > 2 µM

COC(=O)c1cc(-c2cccc(NC(=O)Nc3cccc(Cl)c3Cl)c2)on1
MIC (ATCC27294 H37RV; 7 days): 0.5 µg/mL

O=C1C(=NNc2nc(-c3ccccc3)cs2)C(N=Cc2ccccc2Cl)=NN1c1ccccc1
MIC (resazurin; H37RV): 25 µg/mL
